miR-122 sensor – blocks miR-122 activity in Huh7 sensor cells | Huh7 miR-122 Renilla luciferase sensor, 48 h; neutral wells = 0, positive control = 100 | AID 602342 | activation (reporter increase), % at 12.5 µM | 0.3% of 340,000 active;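 active = mean replicate activation score at least 90 and every replicate individually at or above 90; inconclusive = only one of the two criteria met; inactive = neither criterion met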;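 note: higher luciferase means less miR-122 activity so hits act as miR-122 inhibitors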
CAL PDZ FP-1 – blocks peptide binding to the human CAL PDZ domain | Q9HD26 | purified CAL PDZ, TMR-peptide fluorescence polarization, 1 h | inhibition, % at 24.9 µM | 0.92% of 300,000 active | AID 602252;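 active = mean inhibition of at least 30% with at least half of replicates also reaching 30%; inconclusive = no clear call, values can overlap the other calls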;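 note: 0% = DMSO neutral control and 100% = excess unlabeled competitor peptide PRC23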
SR-BI DiI-HDL act – activators of SR-BI mediated HDL lipid uptake; AID 504775; activation, % at 12.5 µM; 0.096% of 320,000 active; CHO ldlA[mSR-BI] cells, DiI-HDL uptake fluorescence, 3 h; 100 = double the neutral-control signal;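 active = mean replicate activation of at least 60% and every replicate at or above 60%; inconclusive = mean or all-replicate condition met, but not both; inactive = mean below 60% and not all replicates reaching 60%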;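 note: 0% = median plate neutral-control signal and 100% = twice that signal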
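Assay system: LDL receptor-deficient CHO ldlA cells overexpressing murine SR-BI / Medium: BSA-supplemented, HEPES-buffered Ham's F12, pH 7.4 / Probe or stimulus: DiI-labelled HDL at 10 µg/mL final / Timing: compound with DiI-HDL co-incubation, 3 h at 37 °C / Technique: bottom-read cell fluorescence after medium removal, ex 550/em 595 nm / Measure: HDL uptake via cellular fluorescence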
SR-BI HDL uptake – inhibitors of mouse SR-BI mediated HDL lipid uptake | Q61009 | ldlA[mSR-BI] CHO cells, DiI-HDL uptake fluorescence, 3 h | inhibition, % at 12.5 µM | 0.96% of 320,000 active | AID 488896;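 active = mean replicate inhibition of at least 70% and a set share of replicates each scoring 70 or more; inconclusive = meets just one of the two criteria; inactive = fails both criteria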;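 note: 0% = median of neutral control wells and 100% = median of positive control wells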
Target sequence (Q61009 whole entry, looked up): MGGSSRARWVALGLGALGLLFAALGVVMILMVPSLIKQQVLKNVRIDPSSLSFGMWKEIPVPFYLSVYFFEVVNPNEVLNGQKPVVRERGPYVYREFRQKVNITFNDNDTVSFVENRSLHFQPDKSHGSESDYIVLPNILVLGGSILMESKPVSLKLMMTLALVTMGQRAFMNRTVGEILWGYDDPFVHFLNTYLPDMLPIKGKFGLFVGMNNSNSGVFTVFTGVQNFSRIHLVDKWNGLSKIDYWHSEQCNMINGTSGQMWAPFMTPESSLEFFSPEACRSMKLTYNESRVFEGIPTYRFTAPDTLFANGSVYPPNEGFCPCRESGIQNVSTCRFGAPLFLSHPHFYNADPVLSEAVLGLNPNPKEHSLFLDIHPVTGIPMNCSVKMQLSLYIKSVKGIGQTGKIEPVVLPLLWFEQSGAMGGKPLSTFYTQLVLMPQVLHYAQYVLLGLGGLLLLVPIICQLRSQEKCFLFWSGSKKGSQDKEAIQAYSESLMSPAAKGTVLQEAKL
ARNT TACC3 PPI – disrupts binding between human ARNT and TACC3; AID 623870; 0.66% of 390,000 active; Q9Y6A5; inhibition, % at 9.99 µM; AlphaScreen His-ARNT PAS-B/GST-TACC3 binding, luminescence; TACC3 fragment carries E629A point mutation;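 active = mean inhibition of replicates at least 50% and at least half of replicates each reaching 50%; inconclusive = half or more replicates reach 50% but mean below 50%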;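 note: 0% = complete ARNT plus TACC3 wells and 100% = ARNT alone without TACC3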
CAL PDZ FP-2 – blocks peptide binding to human CAL PDZ domain | Q9HD26 | purified CAL PDZ, TMR-peptide fluorescence polarization, 1 h | inhibition, % at 20 µM | 0.02% of 330,000 active | AID 504414;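 active = highest replicate inhibition of at least 40%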;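 note: plate controls were DMSO neutral control wells for no effect and unlabeled competitor peptide control wells for full effect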
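Material – purified CerCALP PDZ construct · Detection – FP readout, S and P plane fluorescence · Measure – percent inhibition from loss of millipolarization · Controls – unlabelled peptide for full inhibition, DMSO wells as neutral · Probe or stimulus – TMR-labelled reporter peptide T*-PRC34 bound in PDZ groove · Times – 1 h at RT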
Starred values were filed as active, the others as inactive; ? = inconclusive; . = not tested or not shown; [ ] = another dose, or the depositor's remark. A selection: hits, their analogues and other compounds. The true share with any hit is near 2.1%.

SMILES	miR-122 sensor	CAL PDZ FP-1	SR-BI DiI-HDL act	SR-BI HDL uptake	ARNT TACC3 PPI	CAL PDZ FP-2
COc1ccccc1/C=N/NC(=O)c1ccc(C)nc1	0	.	-19	19	3	0
C(=N\Nc1nc2ccccc2[nH]1)/c1ccccn1	.	-3	-7	7	.	-2
C[C@@H]1CN([C@@H](C)CO)C(=O)Cc2cc(NC(=O)Nc3ccc(C(F)(F)F)cc3)ccc2O[C@@H]1CN(C)C(=O)Nc1cccc2ccccc12	265*[16.7 µM]	.	.	.	-2	.
CCOC(=O)C1CCN(C(=O)CCS(=O)(=O)c2ccc3c(c2)n(C)c(=O)c(=O)n3C)CC1	1	52*	10	-10	-1	-2
CN1CCN(C(=O)C[C@@H]2C[C@@H]3c4cc(NC(=O)Nc5ccc(C(F)(F)F)cc5)ccc4O[C@@H]3[C@H](CO)O2)CC1	1[16.7 µM]	.	.	.	-1	.
Cc1cccc(/C=N\NC(=O)c2ccc(Cl)cc2)c1O	.	5	-141	141*	10	-1
COC(=O)c1cc(Cl)nc2ccccc12	0	2	13	-13	-1	-1
Cn1c(N)c(C(=O)COC(=O)CC2CC3CCC2C3)c(=O)n(C)c1=O (stereo not drawn)	.	88*	12	-12	-1	10
CC(Oc1ccccc1)C(=O)NNC(=O)c1ccccn1 (stereo not drawn)	-4	-5	10	-10	51*	0
COCC(=O)Nc1ccc2c(c1)C(=O)N(C)[C@H]1CC[C@@H](CC(=O)NCc3cccc(F)c3)O[C@@H]1CO2	4[16.7 µM]	.	.	.	11	.
O=C1c2ccccc2C2=Nc3ccccc3SC(c3cccc(F)c3)C12 (stereo not drawn)	246*	-2	-71	?	.	-2
COc1cc(-c2cc(-c3ccc(O)cc3)nc(N)c2C#N)ccc1O	.	-16	-84	84*	16	-8
CCOC(=O)/C(=C\C=C1/Sc2cc(OCC)c(OCC)cc2N1CC)C(C)=O	3	1	-78	78*	51*	0
Cc1ccc(Cn2c(=O)n(CCC(=O)NCc3ccc4c(c3)OCO4)c(=O)c3ccccc32)cc1	8	66*	7	-7	-4	-1
C[C@H](CO)N1C[C@H](C)[C@H](CN(C)C(=O)Nc2ccnc(N3CCOCC3)c2)OCc2ccccc2-c2ccccc2C1=O	.	.	.	.	12*	.
C[C@@H]1CN([C@H](C)CO)C(=O)c2cc(NC(=O)CCCN(C)C)ccc2O[C@@H](C)CCCCO[C@H]1CN(C)S(=O)(=O)c1ccccc1	8[16.7 µM]	.	.	.	-4	.
CC(C)(C)C(=O)Nc1cc(S(=O)(=O)Nc2ccc(Cl)cc2)ccc1O	167*	-3	33	-33	2	0
O=C(Nc1ccc(S(=O)(=O)NCc2ccccc2)cc1)Nc1ccc2c(c1)OCO2	243*	-5	-36	36	-4	0
CO[C@@H]1CN(C)C(=O)c2ccc(NC(=O)c3nc4ccccc4s3)cc2OC[C@@H](C)N(Cc2ccncc2)C[C@H]1C	.	.	.	.	21	.
O=C(N/N=C/c1c(O)n(Cc2ccco2)c(=O)[nH]c1=O)c1ccccc1	0	.	-6	6	62*	-1
CCCCCC(=O)Nc1nc(C)c(-c2csc(Nc3ccc(Cl)cc3)n2)s1	9	6	-96	96*	2	0
COc1cc(NC(=O)C2CCCC2)c(OC)cc1Cl	1	-1	-23	23	-7	-2
CC(C)CC#Cc1ccc2c(c1)O[C@H](CN(C)C(=O)c1cccc(F)c1)[C@@H](C)CN([C@H](C)CO)S2(=O)=O	30[16.7 µM]	.	.	.	7	.
CCOc1cccc(/C=N/NC(=S)Nc2cc(S(=O)(=O)N3CCOCC3)ccc2N2CCOCC2)c1O	.	-3	-94	94*	12	0
COc1ccccc1NS(=O)(=O)c1cc(-c2cnc(C3CC3)o2)ccc1C	.	-1	-13	13	1	-3
SMILES	miR-122 sensor	CAL PDZ FP-1	SR-BI DiI-HDL act	SR-BI HDL uptake	ARNT TACC3 PPI	CAL PDZ FP-2
COc1ccc(N2CCN(C(=S)Nc3cc(C)cc(C)c3)CC2)cc1	0	0	-12	12	-18	-2
CCOc1cc(C)c(S(=O)(=O)Nc2ccc(F)cc2)cc1C	304*	-6	5	-5	1	-1
Cc1ccc(NC(=O)C(NCc2ccccn2)c2ccccc2)cc1 (stereo not drawn)	3	5	8	-8	23	0
C[C@@H]1CCCCO[C@H](CN(C)C(=O)Nc2ccc(F)cc2)[C@@H](C)CN([C@@H](C)CO)C(=O)c2cc(N(C)C)ccc2O1	-1[16.7 µM]	.	.	.	.	.
NS(=O)(=O)c1ccc(Nc2nc(-c3cccc([N+](=O)[O-])c3)cs2)cc1	-5	.	-64	64	.	-1
CCOc1cc(C(C(=O)NCC2CCCO2)N(C(=O)Cn2nnc3ccccc32)c2ccccc2C)ccc1O (stereo not drawn)	.	50*	8	-8	0	-2
CC(C)NC(=O)Nc1ccc2c(c1)CC(=O)N([C@H](C)CO)C[C@H](C)[C@@H](CN(C)Cc1ccc(C(=O)Nc3ccccc3N)cc1)O2	15[16.7 µM]	.	.	.	.	.
O=C(O)c1ccc(-c2ccc(OS(=O)(=O)c3ccccc3F)cc2)cc1	11	45*	3	-3	.	-3
COc1ccc(OC)c(/C=C/C(=O)OCC(=O)N2CCCCC2)c1	9	64*	-31	31	4	-1
CN1c2ccc(-c3ccccc3F)cc2[C@H]2[C@H](CCN2S(=O)(=O)c2ccc(F)cc2)[C@@H]1CO	-10[16.7 µM]	.	.	.	-2	.
O=Cc1ccc(OC(=O)/C=C/c2ccccc2)cc1	-1	79*	17	-17	2	0
Cc1cc2c3c([nH]c2cc1S(=O)(=O)NCc1ccc(CN2CCCCCC2)o1)CCCC3=O	-4	1	3	-3	3	0
C[C@H](CO)N1C[C@H](C)[C@H](CN(C)C(=O)Nc2ccc(F)cc2)Oc2ncc(C3=CCCC3)cc2C1=O	-5[16.7 µM]	.	.	.	-2	.
O=C(NCC[C@@H]1CC[C@@H](NS(=O)(=O)c2ccccc2)[C@@H](CO)O1)c1ccc2c(c1)OCO2	.	.	.	.	-4	.
COc1ccc(CN(C)C[C@@H]2OCCCC[C@@H](C)Oc3ccc(NC(=O)Cc4ccccc4)cc3C(=O)N([C@H](C)CO)C[C@H]2C)cc1	14[16.7 µM]	.	.	.	2	.
COc1ccc(Br)cc1/C=N/NC(=O)c1ccc2nc[nH]c2c1	0	.	-28	28	0	-5
O=C(N/N=C/c1cccc([N+](=O)[O-])c1)c1cccc2cc[nH]c12	.	5	-26	26	5	-1
CCOc1ccc(NC(=O)CN(C)C(=O)c2ccc3nc(CC)c(CC)nc3c2)cc1OCC	.	39*	-66	66	-2	0
NC(=O)C(=O)NN=C1C2CC3CC(C2)CC1C3	-12	1	3	-3	1	0

Source: PubChem BioAssay
